Source: PubChem
The list is not random: actives were taken first. Their share in the collection is about 2.3%.
OXTR potentiate: human OXTR potentiators, primary screen, fluorescence, CHO-OTR cells, Fluo-8 calcium; 320,000 compounds, 0.061% hits; activation, % at 3 µM; AID 2445, 2010; Fluo-8 calcium fluorescence, potentiator mode; 0% = oxytocin EC15, 100% = EC100;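 active = activation above that plate's cutoff, the mean activation of tested compounds plus 3 SD, cut at about 6.6% in these data, passing the limit was not always enough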;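 note: 100% uses oxytocin at 75 nM as the full agonist control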
Target sequence (P30559 whole entry, looked up): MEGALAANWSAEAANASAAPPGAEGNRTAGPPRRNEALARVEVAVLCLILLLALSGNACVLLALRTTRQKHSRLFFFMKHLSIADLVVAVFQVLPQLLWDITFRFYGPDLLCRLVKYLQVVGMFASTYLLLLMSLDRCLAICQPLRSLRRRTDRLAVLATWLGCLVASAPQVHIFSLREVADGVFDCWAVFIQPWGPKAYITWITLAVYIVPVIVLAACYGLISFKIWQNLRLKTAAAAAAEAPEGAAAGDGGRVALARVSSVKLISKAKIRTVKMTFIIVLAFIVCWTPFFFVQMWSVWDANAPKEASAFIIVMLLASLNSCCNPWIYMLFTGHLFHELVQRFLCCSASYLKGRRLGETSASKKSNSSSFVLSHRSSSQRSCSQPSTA
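Material: human OTR in CHO cells. Compound: 3.0 µM, one dose. Timing: compound 6 min at room temperature before oxytocin, 100 s read. Evaluation: % activation of max/min ratio relative to oxytocin controls. Replication: single well per compound, singlicate. Signal: Fluo-8 calcium dye fluorescence.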
OXTR agonist: human OXTR agonists, primary screen, fluorescence, CHO-OTR cells, Fluo-8 calcium; AID 2435, 2010; Fluo-8 calcium fluorescence; normalized: DMSO 0%, oxytocin 100%; activation, % at 3 µM; Oxytocin receptor (Homo sapiens), P30559; 320,000 compounds, 0.32% hits;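 active = activation above the mean of all tested compounds plus 3 SD, cutoff set per screening run, cut at about 20% in these data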;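 note: peak over basal fluorescence ratio from a 100 s FLIPR kinetic read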
TAAR1 ag: human TAAR1 agonists, primary screen, Fluo-8 calcium fluorescence, CHO RD-HGA16 cells; Trace amine-associated receptor 1 (Homo sapiens), Q96RJ0; vehicle wells 0%, saturating PEA agonist 100%; activation, % at 3 µM; 360,000 compounds, 0.99% hits; AID 624467, 2012;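 active = activation above the mean activation of all test compounds in the run plus 3 SD, cut at about 38% in these data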
Target sequence (Q96RJ0 whole entry, looked up): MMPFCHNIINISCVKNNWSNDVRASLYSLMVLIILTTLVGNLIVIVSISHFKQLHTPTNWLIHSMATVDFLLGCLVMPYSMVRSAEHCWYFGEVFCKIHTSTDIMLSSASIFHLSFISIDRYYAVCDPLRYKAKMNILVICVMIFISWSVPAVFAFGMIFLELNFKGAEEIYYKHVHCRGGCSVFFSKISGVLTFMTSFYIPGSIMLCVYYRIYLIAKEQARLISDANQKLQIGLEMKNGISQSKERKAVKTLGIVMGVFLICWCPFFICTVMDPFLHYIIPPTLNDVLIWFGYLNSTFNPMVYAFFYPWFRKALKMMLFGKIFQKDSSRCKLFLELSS
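Test system: RD-HGA16 (CHO) cells co-expressing Gα16 and hTAAR1 | Doses: Single dose, 3 µM | Schedule: 17-24 h seeding, 75 min 37 °C dye, 30 min RT | Evaluation: % activation from peak over basal fluorescence ratio, DMSO-to-PEA scaled | Technique: Kinetic Fluo-8 calcium fluorescence | Benchmarks: Low control DMSO, high control PEA (EC100)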
TAAR1 antag: human TAAR1 antagonists, primary screen, Fluo-8 calcium fluorescence, CHO RD-HGA16 cells. 360,000 compounds, 1.5% hits. inhibition, % at 3 µM. antagonist. Trace amine-associated receptor 1 (Homo sapiens), Q96RJ0;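 active = inhibition above a per-plate cutoff, the mean inhibition of test compounds on that plate plus 3 SD, cut at about 49% in these data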;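 note: 0% = DMSO plus EC80 beta-PEA response and 100% = DMSO alone without agonist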
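Material: CHO RD-HGA16 cells bearing hTAAR1; compound dosing: one-point dosing, 3 µM nominal final; schedule: dye loading 75 min at 37 °C, then 30 min room temperature; measured by: calcium fluorescence with Fluo-8; control set: vehicle and agonist controls; replication: n of 1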
V1aR counter: agonists of human V1a receptor, primary screen, counter-screen for OXTR agonist project, fluorescence, CHO-V1R cells; Vasopressin V1a receptor (Homo sapiens), P37288; 320,000 compounds, 0.25% hits; activation, % at 3 µM; Fluo-8 calcium fluorescence, agonist mode; 0% DMSO, 100% 3 nM vasopressin;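 active = activation above the mean activation of all tested compounds plus 3 SD, per screening run, cut at about 20% in these data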;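 note: signal is peak over basal fluorescence ratio across a 100 second FLIPR read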
TAAR1 nonsel count: nonselective antagonists in TAAR1 counter-screen cells, counter-screen for hTAAR1 antagonist project, cell-based, fluorescence, calcium. shares compounds with TAAR1 antag. counterscreen cell line, antagonist mode. inhibition, % at 3 µM. 2,400 compounds, 77% hits. AID 651780, 2012; in the data active = inhibition above about 22%;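 note: CHO-Ga16 host cells stimulated with ATP at an EC80 level; 0% = agonist EC80 plus vehicle and 100% = vehicle without agonist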
TAAR1 ant conf: human TAAR1 antagonists, retest of hits, confirmation, cell-based, fluorescence | shares compounds with TAAR1 antag | TAAR1-expressing cells, fluorescence antagonist read-out | inhibition, % at 3 µM | 2,400 compounds, 40% hits; in the data active = inhibition above about 49%;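 note: CHO-Ga16 host cells challenged with agonist PEA near its EC80; 0% = agonist at EC80 plus vehicle and 100% = vehicle with no agonist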
Ga16 nonsel ag: calcium activation in Ga16-expressing cells, counter-screen for TAAR1 antagonist project, cell-based, fluorescence; shares compounds with TAAR1 antag; agonist counterscreen; activation, % at 3 µM; 2,400 compounds, 18% hits; AID 651953, 2012; in the data active = activation above about 12%;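 note: 0% = vehicle wells and 100% = saturating stimulus response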
TAAR1 ag count: TAAR1 activation by candidate antagonists – cell-based, fluorescence, counter-screen for TAAR1 antagonist project; activation, % at 3 µM; 2,400 compounds, 2% hits; hTAAR1 cell line, agonist mode; shares compounds with TAAR1 antag; in the data active = activation above about 37%;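 note: CHO cells stably expressing TAAR1 with calcium dye readout; 0% = DMSO vehicle and 100% = full agonist response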
Numbers without * were called inactive.

COc1ccccc1Cc1c(-c2ccccc2)nc2ccc(C)cn12 was read as TAAR1 ag -0.4 and TAAR1 antag -3.1.
C[C@@H]1CN([C@@H](C)CO)C(=O)CCCn2nncc2CO[C@H]1CN(C)S(=O)(=O)c1ccccc1C#N was read as TAAR1 ag 2.1 and TAAR1 antag -5.2.
For CCOC(=O)c1c(C)[nH]c(C(=O)COC(=O)C2(C)CC2(Cl)Cl)c1C (configuration not stated) the results were OXTR potentiate -22.3, OXTR agonist 1.9, TAAR1 ag 15.1, TAAR1 antag 70.7*, V1aR counter 6.2, TAAR1 nonsel count 45.2*, TAAR1 ant conf 73.7*, Ga16 nonsel ag 10.7 and TAAR1 ag count 14.3.
Screening COC(=O)C1=C(C)N(C)C(=NCC2CC2)NC1c1ccccc1C(F)(F)F (configuration not stated) returned TAAR1 ag 0.5 and TAAR1 antag -25.2.
Cc1ccc(C)c(SCC(=O)Nc2ccc(C)c(S(=O)(=O)N3CCOCC3)c2)c1 was read as OXTR potentiate -7.7, OXTR agonist 0.6, TAAR1 ag 1.6, TAAR1 antag 1.2 and V1aR counter 3.5.
Screening COc1ccc(S(=O)(=O)N2CCCCCC2)cc1C(=O)OCc1cccc(OC)c1OC returned OXTR potentiate -9.4, OXTR agonist -0.1, TAAR1 ag 3.6, TAAR1 antag 57.6*, V1aR counter -0.3, TAAR1 nonsel count 22.0*, TAAR1 ant conf 43.2, Ga16 nonsel ag 7.0 and TAAR1 ag count 15.2.
Screening CCN(CC)CCCN=C1N[C@@H](c2cccc(C(F)(F)F)c2)C(C(=O)OC)=C(C)N1CC returned OXTR potentiate 0.2, OXTR agonist -0.1, TAAR1 ag 15.4, TAAR1 antag -8.5 and V1aR counter 0.1.
For Cc1ccc2c(c1)N(CC(=O)NCCCc1ccccc1)C(=O)c1cccnc1O2 the results were OXTR potentiate -11.7, OXTR agonist 0.0, TAAR1 ag 12.7, TAAR1 antag 72.6*, V1aR counter 2.1, TAAR1 nonsel count 26.7*, TAAR1 ant conf 44.6, Ga16 nonsel ag 8.6 and TAAR1 ag count 8.1.
`COc1ccc(CS(=O)(=O)c2ncn[nH]2)cc1` gave OXTR potentiate 0.4, OXTR agonist 2.4, TAAR1 ag 9.7, TAAR1 antag -11.0 and V1aR counter 0.6.
For O=C(COC(=O)c1c2c(nc3ccccc13)/C(=C\c1cccs1)CCC2)Nc1ccccc1 the results were OXTR potentiate -4.2, OXTR agonist 1.2, TAAR1 ag 2.5, TAAR1 antag 19.7 and V1aR counter 0.3.
Screening CC1NC(C)(C)Cc2c1ccc1ccccc21 (configuration not stated) returned OXTR potentiate -9.5, OXTR agonist 0.8, TAAR1 ag 0.3, TAAR1 antag -15.4 and V1aR counter 0.0.
`C[C@H]1CN(C(=O)OC(C)(C)C)CCN1c1ccc(N2CCS(=O)(=O)CC2)c(C#N)c1` gave TAAR1 ag 21.1, TAAR1 antag 66.6*, TAAR1 nonsel count 46.8*, TAAR1 ant conf 59.9*, Ga16 nonsel ag 16.2* and TAAR1 ag count 13.2.
Screening CCc1nc(NCCO)c(C#N)c2c1CSC(C)(C)C2 returned OXTR potentiate -4.6, OXTR agonist -1.0, TAAR1 ag 14.8, TAAR1 antag 59.0*, V1aR counter 0.1, TAAR1 nonsel count 30.8*, TAAR1 ant conf 50.7*, Ga16 nonsel ag 7.3 and TAAR1 ag count 5.4.
`Cc1cc(O)cc(=O)n1-c1cc(F)c(F)c(F)c1` gave TAAR1 ag 1.3 and TAAR1 antag -10.6.
For C[C@H](O)[C@@H]1C(=O)N2CCc3c([nH]c4c(-c5ccccc5)cccc34)[C@@H]2C[C@@H]1N(C)C(=O)Nc1ccccc1 the results were TAAR1 ag 9.0, TAAR1 antag 53.5*, TAAR1 nonsel count 30.9*, TAAR1 ant conf 26.3, Ga16 nonsel ag 5.1 and TAAR1 ag count 3.7.
CC(C)COc1cccc(-c2cc(C(=O)N/N=C/c3ccncc3)c3ccccc3n2)c1 was read as TAAR1 ag 3.4, TAAR1 antag 60.8*, TAAR1 nonsel count 7.9, TAAR1 ant conf 27.1, Ga16 nonsel ag 5.6 and TAAR1 ag count 18.1.
Screening COc1ccc(Cl)c(-c2cc(C(=O)NCc3ccco3)[nH]n2)c1 returned TAAR1 ag 1.0 and TAAR1 antag -5.3.
`Cc1nn(CCCC(=O)NCCc2ccccc2)c(=O)c2nn(-c3ccccc3)c(C)c12` gave OXTR potentiate -1.9, OXTR agonist -2.5, TAAR1 ag -1.3, TAAR1 antag -36.2 and V1aR counter 0.7.
Screening CCCNC(=O)CS(=O)(=O)Cc1nc(-c2cccc(OC)c2)oc1C returned OXTR potentiate 0.9, OXTR agonist -0.5, TAAR1 ag -0.4, TAAR1 antag -11.0 and V1aR counter 4.4.
Screening CCN(Cc1cc2ccccc2[nH]c1=O)S(=O)(=O)c1ccc(OC)cc1 returned OXTR potentiate -3.9, OXTR agonist 1.5, TAAR1 ag 6.5, TAAR1 antag -17.9 and V1aR counter 9.0.
Screening COc1ccc(-c2cc(C(=O)Nc3ccccc3N3CCOCC3)c3ccccc3n2)cc1OC returned OXTR potentiate -14.3, OXTR agonist -2.7, TAAR1 ag 5.6, TAAR1 antag 59.3*, V1aR counter -1.8, TAAR1 nonsel count 23.6*, TAAR1 ant conf 45.3, Ga16 nonsel ag 5.7 and TAAR1 ag count 3.2.
